Experimental data published in ChEMBL document CHEMBL5058577, “EUbOPEN Chemogenomics Library 2 (Multiplex)” (2022).

Tested on: Fibroblast
Assay: Multiplex assay against human fibroblast
Format: toxicity, cell-based
Procedure, shortened: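 Live cells were stained at seeding with Hoechst33342, BioTracker Green Microtubule Cytoskeleton Dye, MitoTracker Red and Annexin V Alexa Fluor 680. Following compound addition, they were imaged on a CQ1 microscope at 37°C and 5% CO2 and gated by CellPathfinder machine learning into Hoechst high-intensity objects or normal cells, with normal cells split into healthy, pyknosed or fragmented nuclei and pyknosed cells into mitotic or apoptotic. Tubulin, mitochondrial-mass and membrane-permeability phenotypes are per cents of healthy-nucleus cells.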

[1] = 12 h, 1 µM, compound concentration 1 uM, replicate 1
[2] = 12 h, 1 µM, compound concentration 1 uM, replicate 2
[3] = 12 h, 10 µM, compound concentration 10 uM, replicate 1
[4] = 12 h, 10 µM, compound concentration 10 uM, replicate 2
[5] = 24 h, 1 µM, compound concentration 1 uM, replicate 1
[6] = 24 h, 1 µM, compound concentration 1 uM, replicate 2
[7] = 24 h, 10 µM, compound concentration 10 uM, replicate 1
[8] = 24 h, 10 µM, compound concentration 10 uM, replicate 2
[9] = 48 h, 1 µM, compound concentration 1 uM, replicate 1
[10] = 48 h, 1 µM, compound concentration 1 uM, replicate 2
[11] = 48 h, 10 µM, compound concentration 10 uM, replicate 1
[12] = 48 h, 10 µM, compound concentration 10 uM, replicate 2

SMILES: C=CCN1C[C@H](C(=O)N(CCCN(C)C)C(=O)NCC)C[C@@H]2c3cccc4[nH]cc(c34)C[C@H]21 [CABERGOLINE]
- Population Apoptotic (%) [1]: 69%
- Population Fragmented Nuclei (%) [1]: 13%
- Population Healthy Nuclei (%) [1]: 78%
- Population Hoechst High Intensity Objects (%) [1]: 6%
- Population Membrane Permeable-Phenotype (%) [1]: 0%
- Population Mitochondria Different-Phenotype (%) [1]: 2%
- Population Mitotic Cells (%) [1]: 30%
- Population Normal (%) [1]: 93%
- Population Pyknosed Nuclei (%) [1]: 7%
- Population Tubulin-Different-Phenotype (%) [1]: 26%
- Total Cell Count [1]: 186
- Population Apoptotic (%) [2]: 35%
- Population Fragmented Nuclei (%) [2]: 20%
- Population Healthy Nuclei (%) [2]: 46%
- Population Membrane Permeable-Phenotype (%) [2]: 4%
- Population Mitochondria Different-Phenotype (%) [2]: 1%
- Population Mitotic Cells (%) [2]: 64%
- Population Pyknosed Nuclei (%) [2]: 33%
- Population Tubulin-Different-Phenotype (%) [2]: 25%
- Total Cell Count [2]: 144
- Population Apoptotic (%) [3]: 50%
- Population Fragmented Nuclei (%) [3]: 25%
- Population Healthy Nuclei (%) [3]: 64%
- Population Hoechst High Intensity Objects (%) [3]: 3%
- Population Membrane Permeable-Phenotype (%) [3]: 0%
- Population Mitochondria Different-Phenotype (%) [3]: 11%
- Population Mitotic Cells (%) [3]: 50%
- Population Normal (%) [3]: 96%
- Population Pyknosed Nuclei (%) [3]: 10%
- Population Tubulin-Different-Phenotype (%) [3]: 46%
- Total Cell Count [3]: 248
- Population Apoptotic (%) [4]: 35%
- Population Fragmented Nuclei (%) [4]: 44%
- Population Healthy Nuclei (%) [4]: 39%
- Population Hoechst High Intensity Objects (%) [4]: 5%
- Population Membrane Permeable-Phenotype (%) [4]: 6%
- Population Mitochondria Different-Phenotype (%) [4]: 10%
- Population Mitotic Cells (%) [4]: 64%
- Population Normal (%) [4]: 94%
- Population Pyknosed Nuclei (%) [4]: 16%
- Population Tubulin-Different-Phenotype (%) [4]: 53%
- Total Cell Count [4]: 178
- Population Apoptotic (%) [5]: 68%
- Population Fragmented Nuclei (%) [5]: 15%
- Population Healthy Nuclei (%) [5]: 74%
- Population Hoechst High Intensity Objects (%) [5]: 4%
- Population Membrane Permeable-Phenotype (%) [5]: 1%
- Population Mitochondria Different-Phenotype (%) [5]: 3%
- Population Mitotic Cells (%) [5]: 31%
- Population Normal (%) [5]: 95%
- Population Pyknosed Nuclei (%) [5]: 10%
- Population Tubulin-Different-Phenotype (%) [5]: 33%
- Total Cell Count [5]: 198
- Population Apoptotic (%) [6]: 44%
- Population Fragmented Nuclei (%) [6]: 24%
- Population Healthy Nuclei (%) [6]: 46%
- Population Hoechst High Intensity Objects (%) [6]: 6%
- Population Membrane Permeable-Phenotype (%) [6]: 3%
- Population Mitotic Cells (%) [6]: 55%
- Population Normal (%) [6]: 93%
- Population Pyknosed Nuclei (%) [6]: 29%
- Population Tubulin-Different-Phenotype (%) [6]: 39%
- Total Cell Count [6]: 132
- Population Apoptotic (%) [7]: 73%
- Population Fragmented Nuclei (%) [7]: 28%
- Population Healthy Nuclei (%) [7]: 65%
- Population Hoechst High Intensity Objects (%) [7]: 1%
- Population Membrane Permeable-Phenotype (%) [7]: 0%
- Population Mitochondria Different-Phenotype (%) [7]: 7%
- Population Mitotic Cells (%) [7]: 26%
- Population Normal (%) [7]: 98%
- Population Pyknosed Nuclei (%) [7]: 5%
- Population Tubulin-Different-Phenotype (%) [7]: 44%
- Total Cell Count [7]: 274
- Population Apoptotic (%) [8]: 43%
- Population Fragmented Nuclei (%) [8]: 43%
- Population Healthy Nuclei (%) [8]: 46%
- Population Hoechst High Intensity Objects (%) [8]: 10%
- Population Membrane Permeable-Phenotype (%) [8]: 2%
- Population Mitochondria Different-Phenotype (%) [8]: 5%
- Population Mitotic Cells (%) [8]: 56%
- Population Normal (%) [8]: 89%
- Population Pyknosed Nuclei (%) [8]: 9%
- Population Tubulin-Different-Phenotype (%) [8]: 53%
- Total Cell Count [8]: 181
- Population Apoptotic (%) [9]: 56%
- Population Fragmented Nuclei (%) [9]: 15%
- Population Healthy Nuclei (%) [9]: 75%
- Population Hoechst High Intensity Objects (%) [9]: 5%
- Population Membrane Permeable-Phenotype (%) [9]: 0%
- Population Mitochondria Different-Phenotype (%) [9]: 6%
- Population Mitotic Cells (%) [9]: 43%
- Population Normal (%) [9]: 94%
- Population Pyknosed Nuclei (%) [9]: 8%
- Population Tubulin-Different-Phenotype (%) [9]: 34%
- Total Cell Count [9]: 189
- Population Apoptotic (%) [10]: 58%
- Population Fragmented Nuclei (%) [10]: 24%
- Population Healthy Nuclei (%) [10]: 54%
- Population Hoechst High Intensity Objects (%) [10]: 7%
- Population Membrane Permeable-Phenotype (%) [10]: 6%
- Population Mitochondria Different-Phenotype (%) [10]: 1%
- Population Mitotic Cells (%) [10]: 41%
- Population Normal (%) [10]: 92%
- Population Pyknosed Nuclei (%) [10]: 21%
- Population Tubulin-Different-Phenotype (%) [10]: 33%
- Total Cell Count [10]: 156
- Population Apoptotic (%) [11]: 72%
- Population Fragmented Nuclei (%) [11]: 24%
- Population Healthy Nuclei (%) [11]: 68%
- Population Hoechst High Intensity Objects (%) [11]: 4%
- Population Membrane Permeable-Phenotype (%) [11]: 1%
- Population Mitochondria Different-Phenotype (%) [11]: 4%
- Population Mitotic Cells (%) [11]: 27%
- Population Normal (%) [11]: 95%
- Population Pyknosed Nuclei (%) [11]: 6%
- Population Tubulin-Different-Phenotype (%) [11]: 46%
- Total Cell Count [11]: 282
- Population Apoptotic (%) [12]: 46%
- Population Fragmented Nuclei (%) [12]: 52%
- Population Healthy Nuclei (%) [12]: 37%
- Population Hoechst High Intensity Objects (%) [12]: 5%
- Population Membrane Permeable-Phenotype (%) [12]: 6%
- Population Mitochondria Different-Phenotype (%) [12]: 11%
- Population Mitotic Cells (%) [12]: 53%
- Population Normal (%) [12]: 94%
- Population Pyknosed Nuclei (%) [12]: 9%
- Population Tubulin-Different-Phenotype (%) [12]: 44%
- Total Cell Count [12]: 170
